HKDC1 inh – inhibitors of human hexokinase HKDC1; Q2TB90; recombinant HKDC1, G6PDH/diaphorase resazurin coupled fluorescence; inhibition, % at 20 µM; 0.16% of 340,000 active; AID 493160;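 active means inhibition above about 35% when tested at 20 µM, limit read from the data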
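test system = in-house recombinant HK5 (HKDC1) enzyme | amount = HKDC1 at 5 µg/mL | control set = DMSO-enzyme wells negative, buffer-substituted wells positive | compound = one dose of 20 µM, 1% DMSO | schedule = reaction time 90 min, room temperature, protected from light | technique = resorufin fluorescence at 613 nm | reagent = glucose with 1 mM ATP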
G6PDH CS – counter-screen for G6PDH assay hits: L. mesenteroides G6PDH inhibition | Purified L. mesenteroides G6PDH, diaphorase/resazurin coupled fluorescence, 45 min | 0.12% of 200,000 active | AID 1020 | inhibition, % at 5 µM; in the data active means inhibition above about 50%
Diaph inh CS – diaphorase inhibition or chemical oxidation counter-screen | diaphorase resazurin-to-resorufin fluorescence, NADH, 16 min; bacterial (C. kluyveri) enzyme, not human | inhibition, % at 20 µM | 0.69% of 190,000 active | AID 1217;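 active means primary screen inhibition at 20 µM above a set limit, cut at about 50% in these data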
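Test system: diaphorase enzyme from Clostridium kluyveri; amount: diaphorase at 0.14 U/mL in enzyme working solution; detection: fluorescence of resorufin formed from resazurin, Ex 544/Em 590 nm; times: reaction incubation of 16 min at room temperature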
Diaph act CS – diaphorase activation or chemical reduction counter-screen; AID 1229; Diaphorase/resazurin coupled assay, resorufin fluorescence, 16 min; hits give high values; 1 = vehicle wells, 0 = NADH-free wells; activation factor at 20 µM; 0.005% of 190,000 active;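 active means diaphorase activity raised at least twofold by the compound at 20 µM; inactive means activation factor below 2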
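Assay system: Purified diaphorase enzyme from Clostridium kluyveri | Amount: Enzyme 0.07 U/mL final | Dosing: Compound 20 µM once, DMSO 1% | Timing: 16 min reaction at room temperature | Detection: Fluorescence, excitation 544 nm and emission 590 nm | Evaluation: Higher resorufin formation from activation or reduction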
PfG6PD inh – PfG6PD (Plasmodium falciparum) enzyme inhibition; PfGluPho enzyme, NADPH resazurin-diaphorase fluorescence; inhibition, % at 20 µM; 0.78% of 350,000 active; AID 504690;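 active means inhibition reaching at least a set limit at 20 µM in the primary screen, cut at about 59% in these data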
Each line names hits and unclear results; the compound was inactive in the other large screens. An excerpt weighted towards active compounds, which were near 1.2% of everything screened.

COc1cccc(-c2c(C(=O)N/N=C/c3sccc3C)nnn2-c2nonc2N)c1	PfG6PD inh 91 (no result: G6PDH CS, Diaph inh CS, Diaph act CS)
Nc1ccc2[nH]ncc2c1	Diaph inh CS 58
N#CC1=C2SCC(O)(c3ccccc3)N2C(=O)CC1c1ccccc1 (configuration not stated)	none
c1ccc(Cc2nnc(N3CCOCC3)c3ccccc23)cc1	G6PDH CS 56
C(=NNc1nnn(Cc2ccccc2)n1)c1ccccc1	none (no result: HKDC1 inh, G6PDH CS, Diaph inh CS, Diaph act CS)
c1ccc2c(c1)[nH]c1c(N3CCOCC3)ncnc12	none
CC(C)(C)c1ccc(S(=O)(=O)NNC(=O)c2cc3ccccc3[nH]2)cc1	none (no result: G6PDH CS, Diaph inh CS, Diaph act CS)
CN1CSC2=C(C#N)C(c3cccc(OCc4ccccc4)c3)CC(=O)N2C1 (configuration not stated)	PfG6PD inh 92
O=C(COc1cccc(F)c1)Nc1ccc2[nH]c(=O)[nH]c2c1	Diaph inh CS 55
CC1CCN(C(=O)c2ncn3c2c(=O)[nH]c2cccnc23)CC1	none (no result: HKDC1 inh, G6PDH CS, Diaph inh CS, Diaph act CS)
COc1ccc(N2CSC3=C(C#N)C(c4cccs4)CC(=O)N3C2)cc1 (configuration not stated)	Diaph inh CS 53
O/C(=C\c1nc2ccccc2nc1/C=C(\O)c1ccccc1)c1ccccc1	G6PDH CS 51
COn1c(C)c(C(C)=O)c2c3nonc3ccc21	Diaph inh CS 53
Cc1cc(-c2nsc(=O)o2)c(S(C)(=O)=O)s1	PfG6PD inh 68
CCN(CC)C(=O)C1=C(C)N(CCCN2CCCC2=O)C(=O)C(CC(=O)NCCN2CCOCC2)C1 (configuration not stated)	none (no result: HKDC1 inh, G6PDH CS, Diaph inh CS, Diaph act CS)
Cc1ccsc1/C=N/NC(=O)c1nnn(-c2nonc2N)c1-c1ccccc1	none (no result: G6PDH CS, Diaph inh CS, Diaph act CS)
O=C(CSc1ncccn1)NC1CCCC1	none (no result: HKDC1 inh, G6PDH CS, Diaph inh CS, Diaph act CS)
Nc1ccccc1C(O)(Cc1ccccc1)c1ccccc1 (configuration not stated)	none (no result: G6PDH CS, Diaph inh CS, Diaph act CS)
CCCNC(=O)C[C@@H]1C[C@H]2c3cc(NC(=O)c4ccc5c(c4)OCO5)ccc3O[C@H]2[C@@H](CO)O1	none (no result: HKDC1 inh, G6PDH CS, Diaph inh CS, Diaph act CS)
CCCCOn1c(C)c(C(=O)OCC)c2c3nonc3ccc21	none (no result: G6PDH CS, Diaph inh CS, Diaph act CS)
COc1ccc(N2CSC3=C(C#N)C(c4cc(OC)ccc4OC)CC(=O)N3C2)c(OC)c1 (configuration not stated)	G6PDH CS 50, Diaph inh CS 57, PfG6PD inh 113
CCOC(=O)c1ccc(N2CSC3=C(C#N)C(c4cccs4)CC(=O)N3C2)cc1 (configuration not stated)	none
CCOC(=O)c1c(NC(=O)CN(C)C)sc(C(=O)N(CC)CC)c1C	none
O=C(O)CN1C(=O)/C(=C2\C(=O)N(Cc3ccccc3Cl)c3ccccc32)SC1=S	HKDC1 inh 51 (no result: G6PDH CS, Diaph inh CS, Diaph act CS)
C[n+]1c(/C=C/c2ccc(O)cc2)ccc2ccccc21	none (no result: G6PDH CS, Diaph inh CS, Diaph act CS)
Clc1ccc(NN(Cc2ccncc2)c2ccc(Cl)cc2)cc1	none (no result: HKDC1 inh, G6PDH CS, Diaph inh CS, Diaph act CS)
Cc1ccc(C)n1-c1ccc(N2CCOCC2)c(Br)c1	Diaph inh CS 56
CCOc1cc2c(C#N)c(N3CCCCC3)nc(N)c2c(N)n1	Diaph inh CS 58
CC1=CC(=O)c2ccccc2C1=O	G6PDH CS 61
COc1ccccc1NC(=O)CSCc1ccc([N+](=O)[O-])cc1	none
C[C@@H]1CN([C@H](C)CO)C(=O)CCCn2nncc2CO[C@H]1CN(C)Cc1ccc2c(c1)OCO2	none (no result: HKDC1 inh, G6PDH CS, Diaph inh CS, Diaph act CS)
CCCC(=O)N1CCN(c2ccc(NC(=O)c3cc4ccccc4o3)cc2Cl)CC1	PfG6PD inh 98
CCc1ccc(N2CSC3=C(C#N)C(c4cccs4)CC(=O)N3C2)cc1 (configuration not stated)	PfG6PD inh 62
COc1cc2c(C#N)c(N3CCCCC3)nc(N)c2c(N)n1	G6PDH CS 51, Diaph inh CS 64
COc1cc2c(C#N)c(N3CCOCC3)nc(N)c2c(N)n1	none
CCCC(=O)N1CCN(c2ccc(NC(=O)c3cccs3)cc2Cl)CC1	none (no result: Diaph inh CS, Diaph act CS)
CC1C(=O)N(Cc2cn(CCC3OCCO3)nn2)CCS(=O)(=O)N1Cc1ccc(-c2ccc(Cl)c(Cl)c2)cc1 (configuration not stated)	none (no result: HKDC1 inh, G6PDH CS, Diaph inh CS, Diaph act CS)
Cn1cc2ccc(N)cc2n1	G6PDH CS 54, Diaph inh CS 70
Cc1ccc(-c2nnc(CSc3nnc(COc4ccccc4)n3-c3ccccc3)o2)cc1	none
Cc1cc(/C=C\c2ccc3cc(N(C)C)ccc3[n+]2C)c(C)n1-c1ccccc1	HKDC1 inh 37 (no result: G6PDH CS, Diaph inh CS, Diaph act CS)
